This note sets out measurements from ChEMBL document CHEMBL4732066, “SP1-independent inhibition of FOXM1 by modified thiazolidinediones” (Eur J Med Chem, 2021).

SMILES strings stand for the structures. Calls of active or inactive are those of the source. No cut-off for these calls is given here.

Assay [1] is described as follows: Downregulation of FOXM1 expression in human MDA-MB-231 cells at 40 uM after 48 hrs by Western blot analysis relative to control. Type of assay: functional. Put shortly:
(§1)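 MDA-MB-231 cells (RPMI, 10% FBS, 37 °C, 5% CO2) were treated in 6-well plates and lysed in RIPA buffer for 30 min after ice-cold PBS washes. Protein was quantified by Bradford and equal amounts run on 10% SDS-PAGE, then transferred to nitrocellulose and blocked in 10% milk/TBST for 45 min. Primary antibody was used at 1:1000 at 4 °C overnight, secondary for 45 min at RT, with chemiluminescent detection.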

In assay [2] the test system is MDA-MB-231. Description: Effect on SP1 expression in human MDA-MB-231 cells at 80 uM after 24 hrs by Western blot analysis. Type of assay: functional, cell-based. An outline of the steps:
as §1

The target of assay [3] is T1, Forkhead box protein M1 (Homo sapiens, UniProt Q08050).
T1 sequence (Q08050 whole entry): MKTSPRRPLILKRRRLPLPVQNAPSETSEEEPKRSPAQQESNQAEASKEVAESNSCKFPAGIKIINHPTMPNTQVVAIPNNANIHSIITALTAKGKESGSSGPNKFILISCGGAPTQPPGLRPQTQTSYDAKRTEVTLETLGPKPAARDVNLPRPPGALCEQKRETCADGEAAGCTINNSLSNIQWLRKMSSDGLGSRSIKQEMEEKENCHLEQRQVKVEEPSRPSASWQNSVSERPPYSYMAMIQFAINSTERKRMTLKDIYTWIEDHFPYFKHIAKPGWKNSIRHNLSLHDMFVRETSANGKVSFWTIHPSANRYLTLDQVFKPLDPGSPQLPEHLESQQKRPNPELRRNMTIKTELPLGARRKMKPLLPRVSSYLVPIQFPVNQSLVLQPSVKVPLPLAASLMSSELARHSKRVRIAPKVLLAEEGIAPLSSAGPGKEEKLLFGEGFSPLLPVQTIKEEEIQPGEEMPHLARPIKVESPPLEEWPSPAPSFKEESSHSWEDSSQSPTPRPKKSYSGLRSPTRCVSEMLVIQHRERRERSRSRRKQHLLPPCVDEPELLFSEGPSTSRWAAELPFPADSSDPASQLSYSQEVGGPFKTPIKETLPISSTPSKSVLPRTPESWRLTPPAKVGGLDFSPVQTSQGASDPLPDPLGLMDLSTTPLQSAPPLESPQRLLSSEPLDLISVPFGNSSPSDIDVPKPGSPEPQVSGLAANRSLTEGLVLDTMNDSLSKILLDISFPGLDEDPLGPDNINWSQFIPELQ
Description: Binding affinity to recombinant FOXM1 DBD (unknown origin) expressed in Escherichia coli BL21 (DE3) assessed as disruption of FOXM1-DNA complex preincubated for 1.5 hrs followed by DNA addition measured after 20 mins by EMSA. Background: Mobility shift assays separate free from complexed probe on a gel.

Assay [4] addresses T2, Forkhead box protein M1 (Homo sapiens) (UniProt Q08050).
T2 sequence (whole entry): T1 sequence (Q08050 whole entry)
Description: Inhibition of FOXM1 transcriptional activity in human MDA-MB-231 cells at 40 uM after 12 hrs by luciferase reporter gene assay. The assay is classed as cell-based. An outline of the steps: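 MDA-MB-231 cells were transiently transfected with equal amounts of 6x-FOXM1 firefly luciferase reporter and empty pGL4.10 backbone. After 24 h, cells were drug-treated for 12 h, PBS-washed and lysed in reporter lysis buffer. Firefly luciferase activity was read on equal total protein per lysate, in triplicate, with significance by one-way ANOVA.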
Background: A reporter such as luciferase makes a cellular process visible.

Assay [5] has as its system MDA-MB-231. Description: Downregulation of SP1 expression in human MDA-MB-231 cells at 80 uM after 24 hrs by Western blot analysis. The assay is classed as functional, cell-based. An outline of the steps:
as §1
(In general: Immunoblotting shows a protein as a band on a membrane.)

By inhibition is commonly meant how much of the control response was suppressed. The compound `O=C1NC(=O)/C(=C/c2ccc(OCc3ccc([N+](=O)[O-])cc3)c([N+](=O)[O-])c2)S1` registered an inhibition at 40 µM in assay [1] of 80%. With `COc1cc(/C=C2\SC(=O)NC2=O)ccc1OCc1ccc(C(F)(F)F)cc1`, the inhibition at 40 µM in assay [1] is greater than 90%. Moreover, the outcome in assay [2] was inactive. In assay [1], `COc1cc(/C=C2\SC(=O)NC2=O)ccc1OCc1ccc([N+](=O)[O-])cc1` came in with an inhibition at 40 µM of 80%.

Turning to `O=C1NC(=O)/C(=C/c2ccc(OCc3ccc(C(F)(F)F)cc3)cc2)S1`, the inhibition at 40 µM in assay [1] was greater than 90%.

As for `COC(=O)c1ccc(COc2ccc(/C=C3\SC(=O)NC3=O)cc2OC)cc1`, in assay [1], testing at 40 µM gave an inhibition of 80%.

In assay [1], `COc1ccc(/C=C2\SC(=O)NC2=O)cc1OCc1ccc([N+](=O)[O-])cc1` yielded an inhibition at 40 µM greater than 90%. On the same count and under the same terms, to `COc1ccc(/C=C2\SC(=O)NC2=O)cc1OCc1ccc(C(F)(F)F)cc1` belongs 80%; to `O=C1NC(=O)/C(=C/c2ccc(OCc3ccc([N+](=O)[O-])cc3)cc2)S1`, 80%. By IC50 is commonly meant the concentration at which inhibition is half-maximal. For orientation: Ki means a dissociation constant, usually derived from enzyme kinetics or from competition with a known ligand. Turning to `Cc1c(C)c2c(c(C)c1O)CCC(C)(COc1ccc(CC3SC(=O)NC3=O)cc1)O2` (stereo unspecified) [TROGLITAZONE], in assay [1], the inhibition at 40 µM was found to be 80%. Also, in assay [3], the IC50 came to 122 µM and the inhibitory constant (Ki) stood at 0.052 µM. For the same compound, the inhibition entry in assay [4] is “Active”. Further, the inhibition entry in assay [5] was “Active”. Turning to `Nc1c(C(=O)Nc2ccc(F)cc2)sc2nc(-c3cccs3)cc(C(F)(F)F)c12`, 40 µM produced 80% inhibition in assay [1]. In the case of `COC(=O)c1ccc(COc2ccc(/C=C3\SC(=O)NC3=O)cc2[N+](=O)[O-])cc1`, the inhibition at 40 µM in assay [1] came out at 80%.
